M18AAP inhibitor: blocks P. falciparum M18 aspartyl aminopeptidase; recombinant PfM18AAP, H-Glu-NHMec fluorogenic cleavage; inhibition, % at 7.35 µM; hit rate 1.2% among 290,000; AID 1822;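 active means inhibition above the campaign mean inhibition over all tested compounds plus 3 SD, cut at about 28% in these data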
UBC13 polyUb: inhibitors of human UBC13 polyubiquitin chain formation; TR-FRET; inhibition, % at 20 µM; hit rate 0.47% among 330,000; AID 485273; in the data active means inhibition above about 45%, passing the limit was not always enough
Target sequence (P61088 whole entry, looked up): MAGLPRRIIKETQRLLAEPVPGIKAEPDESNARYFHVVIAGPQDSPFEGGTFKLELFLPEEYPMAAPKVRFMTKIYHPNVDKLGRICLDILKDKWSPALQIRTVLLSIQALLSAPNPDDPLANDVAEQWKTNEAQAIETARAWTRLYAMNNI
ZTA DNA inh: counter-screen for EBNA-1 inhibitors: inhibitors of Epstein-Barr virus ZTA; P03206; inhibition, % at 11 µM; ZTA-DNA binding, fluorescence polarization; AID 2234; hit rate 0.15% among 320,000; in the data active means inhibition above about 33%
Target sequence (P03206 whole entry, looked up): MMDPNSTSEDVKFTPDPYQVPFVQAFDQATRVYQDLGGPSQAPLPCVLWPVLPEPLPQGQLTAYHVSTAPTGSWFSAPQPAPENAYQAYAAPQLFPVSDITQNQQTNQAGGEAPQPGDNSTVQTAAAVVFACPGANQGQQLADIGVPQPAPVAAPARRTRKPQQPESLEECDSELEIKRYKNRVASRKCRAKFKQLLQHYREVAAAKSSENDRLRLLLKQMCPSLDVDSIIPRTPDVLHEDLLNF
PfG6PD inh: PfG6PD (Plasmodium falciparum) enzyme inhibition | PfGluPho enzyme, NADPH resazurin-diaphorase fluorescence | hit rate 0.78% among 350,000 | inhibition, % at 20 µM | AID 504690;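 active means inhibition reaching at least a set limit at 20 µM in the primary screen, cut at about 59% in these data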
Apaf-1 inh: inhibitors of human Apaf-1 apoptosome. O14727. reconstituted apoptosome caspase-3 activity, DEVD-Rh110 fluorescence. inhibition, % at 20 µM. hit rate 0.71% among 330,000; active means inhibition of at least 40% at 20 µM
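Assay system – apoptosome proteins · Medium – Hepes buffer, pH 7.5 · Also added – cytochrome c with DEVD-Rh110 · Timing – 30 min compound preincubation, 50 min activation, room temperature · Detection – Rh110 fluorescence, excitation 480 nm, emission 540 nm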
EBNA-1 inh: blocks EBNA-1 binding to DNA; EBNA-1 DNA binding, fluorescence polarization; inhibition, % at 14.8 µM; hit rate 0.34% among 300,000; AID 1950; in the data active means inhibition above about 28%
EBNA-1 confirm: EBNA-1 (EBV) inhibition, confirmation; AID 2292; inhibition, % at 14.8 µM; shares compounds with EBNA-1 inh; hit rate 35% among 830; Recombinant EBNA-1 DBD, Cy5-DNA fluorescence polarization;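 active means mean inhibition across replicates above a set limit taken from the earlier primary screen, cut at about 28% in these data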
ZTA counter trip: blocks Epstein-Barr virus ZTA in triplicate, EBNA-1 counter-screen; shares compounds with EBNA-1 inh; inhibition, % at 11.1 µM; AID 2328; Zta-ZRE DNA binding, Cy5 fluorescence polarization; 830 tested, under 10 active;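 active means mean inhibition over triplicates above a set limit taken from the primary EBNA-1 screen, cut at about 37% in these data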;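 further: purified full length Zta protein with Cy5 labeled ZRE DNA probe; inhibitors lower polarization by freeing the labeled DNA probe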
Of the large screens only hits and unclear results are named; the others gave an inactive call (follow-up assays come after a bar, where shown). Rows were chosen to be rich in hits. Some 2.9% of all compounds tested hit in one or more screens of this group.

O=C(COc1cc2oc(=O)c3c(c2cc1Cl)CCC3)Nc1ccc(CN2CCOCC2)cc1	none
Cc1ccc(C(=O)CSc2nnc(CNc3ccc(C)cc3C)o2)cc1	EBNA-1 inh 30.7 | EBNA-1 confirm inactive | ZTA counter trip inactive
CCOc1ccccc1NC(=S)N1CCN(c2ccc(OC)cc2)CC1	none
Cc1nn(CC(=O)NCc2cccc3ccccc23)c(=O)c2ccccc12	EBNA-1 inh 31.1 | EBNA-1 confirm inactive | ZTA counter trip inactive
Cc1cc(NC(=O)CSc2nnc(CNC(=O)c3ccccc3)o2)no1	none
CCCN(C(=O)C1CSC2(C)CCC(=O)N12)c1c(N)n(Cc2ccccc2)c(=O)[nH]c1=O (stereo unspecified)	none (no result: M18AAP inhibitor)
COc1ccc(-n2c(SCC(=O)NCCCN3CCCC3=O)nnc2C(C)N2CCCCC2)cc1 (stereo unspecified)	EBNA-1 inh 41.0 | EBNA-1 confirm inactive | ZTA counter trip inactive
C/C(=N/NC(=O)c1ccncc1)c1ccc(NC(=O)c2ccc(Cl)cc2Cl)cc1	EBNA-1 inh 36.5 | EBNA-1 confirm 30.8 | ZTA counter trip inactive
Cc1cc(NC(=O)CSc2nnc(NC(=O)C3CC(=O)N(c4ccccc4)C3)s2)no1 (stereo unspecified)	EBNA-1 inh 83.4 | EBNA-1 confirm inactive | ZTA counter trip inactive
CCN(C(=O)CN1CCCCCC1)c1c(N)n(Cc2ccccc2)c(=O)[nH]c1=O	none (no result: M18AAP inhibitor, ZTA DNA inh, EBNA-1 inh)
Cc1nc(-c2ccccc2)nc2[nH]c(-c3ccccc3)cc(=O)c12	EBNA-1 inh 27.6 | EBNA-1 confirm inactive | ZTA counter trip inactive
CS(=O)(=O)Nc1ccc(N2CCN(c3ccc(C(F)(F)F)cn3)CC2)nc1	none
Cc1nn(Cc2ccccc2)c(C)c1NC(=O)c1cc(-c2ccc3c(c2)OCO3)on1	EBNA-1 inh 42.0 | EBNA-1 confirm 42.5 | ZTA counter trip inactive
CS(=O)(=O)n1nc(-c2ccc(Cl)cc2)nc1N	none
C=CCn1c(-c2cccc([N+](=O)[O-])c2)n[nH]c1=S	none
Cc1ccc(OCc2nnc(NC(=O)c3ccco3)s2)c(C)c1	EBNA-1 inh 45.6 | EBNA-1 confirm inactive | ZTA counter trip inactive
COc1ccc(-c2csc(N3C(=N)SCC3=O)n2)cc1	EBNA-1 inh 44.2 | EBNA-1 confirm inactive | ZTA counter trip inactive
O=C(CSc1nc2ncc(Cl)cc2[nH]1)c1c[nH]c2ccccc12	EBNA-1 inh 31.0 | EBNA-1 confirm inactive | ZTA counter trip inactive
O=C(CSc1nnc(CNC(=O)c2ccccc2)o1)Nc1nccs1	none
O=C(Nc1cc(F)cc(F)c1)c1ccc(NCCc2ccccc2)c([N+](=O)[O-])c1	EBNA-1 inh 74.4 | EBNA-1 confirm inactive | ZTA counter trip inactive
CCOC(=O)c1c(-c2ccc(C)o2)csc1NC(=S)NC(=O)c1ccc(F)cc1	EBNA-1 inh 28.2 | EBNA-1 confirm inactive | ZTA counter trip inactive
CC1CCCCC1NC(=O)C1CCC(CNS(=O)(=O)c2ccccc2)CC1 (stereo unspecified)	EBNA-1 inh 30.9 | EBNA-1 confirm inactive | ZTA counter trip inactive
NS(=O)(=O)c1ccc(NC(=O)c2ccc(COc3ccccc3)o2)cc1	EBNA-1 inh 38.7 | EBNA-1 confirm inactive | ZTA counter trip inactive
Nc1ncnc(Nc2ccccc2Oc2ccccc2)n1	none (no result: M18AAP inhibitor, UBC13 polyUb, ZTA DNA inh, Apaf-1 inh, EBNA-1 inh)
COc1cc(/C(C)=N/Nc2ccc(C(=O)O)cc2)cc(OC)c1OC	none
Cc1ccc(NC(=O)CCCN2C(=O)c3cccc4cccc(c34)C2=O)cc1	EBNA-1 inh 55.4 | EBNA-1 confirm inactive | ZTA counter trip inactive
Cc1ccc(C)c(N(CC(=O)Nc2ccc(-c3nc4ccc(C)cc4s3)cc2)S(C)(=O)=O)c1	EBNA-1 inh 36.0 | EBNA-1 confirm inactive | ZTA counter trip inactive
Cc1ccccc1OCC(=O)Nc1ccc2c(c1)Cc1ccccc1-2	EBNA-1 inh 29.3 | EBNA-1 confirm inactive | ZTA counter trip inactive
CN(C)c1ccc(C=Nc2ccccc2)cc1	none
COc1ccc(NC(=O)c2cc(S(=O)(=O)N3CCc4ccccc43)cn2C)c(OC)c1	none
O=C(CCCCCn1c(=S)[nH]c2cc3c(cc2c1=O)OCO3)N1CCN(Cc2ccccc2)CC1	EBNA-1 inh 36.6 | EBNA-1 confirm 69.4 | ZTA counter trip inactive
CCn1c(CSc2nnc3ccccn23)nc2cc(C(=O)O)ccc21	EBNA-1 inh 44.8 | EBNA-1 confirm 44.4 | ZTA counter trip 82.4
COc1cc(OC)cc(C(=O)NNC(=O)c2cc3c(s2)CCCC3)c1	none
CCOC(=O)c1cc2cc(CC(=O)c3ccc(OCC)cc3O)ccc2o1	EBNA-1 inh 27.8 | EBNA-1 confirm 29.6 | ZTA counter trip inactive
O=C(NCCc1ccccc1)C(=O)N/N=C/c1ccc2c(c1)OCO2	none
CCCCNC(=O)CNC(=S)N(CCCN1CCOCC1)Cc1cccs1	none
COc1ccc(-c2nnn(CC(=O)N(CC(=O)NCCC(C)C)Cc3cccs3)n2)cc1OC	EBNA-1 inh 30.3 | EBNA-1 confirm inactive | ZTA counter trip inactive
O=C(NNC(=O)c1cccc2ccccc12)c1ccc(Br)cc1	none (no result: M18AAP inhibitor, UBC13 polyUb, ZTA DNA inh, Apaf-1 inh, EBNA-1 inh)
CCN1C(=O)c2cccc3c(S(=O)(=O)Nc4ccc(OC)cc4OC)ccc1c23	EBNA-1 inh 32.2 | EBNA-1 confirm inactive | ZTA counter trip inactive
O=C(Nc1ccccc1)Nc1nccs1	none
Cc1c(C(=O)NNC(=O)c2csc(N3CCOCC3)n2)oc2ccc(Br)cc12	none (no result: M18AAP inhibitor, UBC13 polyUb, ZTA DNA inh, Apaf-1 inh, EBNA-1 inh)
O=C(CCCN1C(=O)/C(=C/c2cccs2)SC1=S)NNC(=O)c1ccccc1O	EBNA-1 inh 40.1 | EBNA-1 confirm inactive | ZTA counter trip inactive
Cc1ccc(C(=O)Nc2nc3ccc(S(C)(=O)=O)cc3s2)cc1C	EBNA-1 inh 143.9 | EBNA-1 confirm 96.8 | ZTA counter trip inactive
O=c1[nH]c([N+](=O)[O-])nn1C(c1ccccc1)c1ccccc1	none
CCOCCCNC(=O)C(c1ccc(C)cc1)N(Cc1cccs1)C(=O)c1ccccc1O (stereo unspecified)	none
COc1ccc(-c2csc(N3C(=O)CNC3=S)n2)cc1	EBNA-1 inh 81.6 (no result: UBC13 polyUb, Apaf-1 inh) | EBNA-1 confirm 43.6 | ZTA counter trip inactive
COc1ccc(NC(=O)c2cc(S(=O)(=O)N3CCc4ccccc43)cn2C)cc1OC	EBNA-1 inh 39.8 | EBNA-1 confirm 38.9 | ZTA counter trip inactive
O=C(CSCc1ccc(Cl)cc1)N/N=C/c1ccc(OCC(=O)Nc2ccccc2)cc1	EBNA-1 inh 51.6 | EBNA-1 confirm 29.3 | ZTA counter trip inactive

Screening results: PubChem, several laboratories
